Laboratory results taken from ChEMBL document CHEMBL3526126, “Amide hydrolysis of a novel chemical series of microsomal prostaglandin E synthase-1 inhibitors induces kidney toxicity in the rat” (Drug Metab Dispos, 2013).

Legend:
Rattus norvegicus [1] = assay: Toxicity in Wistar Hannover rat kidney assessed as pathophysiological changes at 70 to 500 umol/kg, po qd administered for 7 days measured on day 7; conditions: in vivo, 168 h
[2] = Cmax in Wistar Hannover rat at 200 umol/kg, po qd measured on day 1; conditions: in vivo
Rattus norvegicus [3] = assay: Toxicity in Wistar Hannover rat kidney assessed as increase in plasma creatinine level at >= 500 to 1000 umol/kg, po qd administered for 7 days measured on day 7; type: organism-based; conditions: in vivo, 168 h
Method in brief: (§1)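 Wistar Hannover rats, about 8 weeks old, were acclimatized about 2 weeks and randomized by body weight. Dosing was by oral gavage (10 ml/kg) once daily for 7 days, with vehicle controls. At the end of dosing, plasma (lithium heparin) was taken from the orbital plexus under isoflurane/oxygen anaesthesia, and urea and creatinine were measured.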

Rattus norvegicus [4] = assay: Toxicity in Wistar Hannover rat kidney assessed as crystals in urine at 76 to 230 umol/kg, po qd administered for 7 days measured on day 7 by hematoxylin/eosin staining-based light microscopic analysis; type: organism-based; conditions: in vivo, 168 h
[5] = Cmax in Sprague-Dawley rat at 70 umol/kg, po qd administered for 7 days measured on day 7; type: ADME, organism-based; parameters: dose 70 umol/kg, route oral; conditions: in vivo
Method in brief: (§2)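 Toxicity study 2: 2 female satellite rats per dose group. Dosing was once daily by oral gavage (10 ml/kg) for 7 days. Tail-vein EDTA blood was taken at 2, 4, 6, 7 and 24 h on day 1 and on day 7, then chilled and centrifuged to plasma. Parent and M1 were quantified by LC-MS/MS, with M1 measured in negative electrospray mode.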

[6] = AUC (0 to 24 hrs) in Wistar Hannover rat at 200 umol/kg, po qd measured on day 1; conditions: plasma
[7] = AUC (0 to 24 hrs) in Sprague-Dawley rat at 70 umol/kg, po qd administered for 7 days measured on day 7; type: ADME, organism-based; parameters: time < 24 hr, dose 70 umol/kg, route oral; conditions: plasma
Method in brief: as §2

[8] = AUC (0 to 24 hrs) in Wistar Hannover rat at 70 umol/kg, po qd measured on day 1; conditions: plasma
[9] = Cmax in Sprague-Dawley rat at 200 umol/kg, po qd administered for 7 days measured on day 7; type: ADME, organism-based; parameters: dose 200 umol/kg, route oral; conditions: in vivo
Method in brief: as §2

[10] = Cmax in Wistar Hannover rat at 70 umol/kg, po qd measured on day 1; conditions: in vivo
[11] = Drug metabolism in Sprague-Dawley rat hepatocytes assessed as amide hydrolysis at 1 to 10 uM by LC-MS analysis; type: ADME, cell-based, Hepatocyte
Method in brief: (§3)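 Hepatocytes at 1 × 10^6 cells/ml in William's medium incubated at 37°C with gentle shaking under 5% CO2. Substrate was at […]. Metabolites were analysed by LC-MS.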

[12] = AUC (0 to 24 hrs) in Sprague-Dawley rat at 200 umol/kg, po qd administered for 7 days measured on day 7; type: ADME, organism-based; parameters: dose 200 umol/kg, time < 24 hr, route oral; conditions: plasma
Method in brief: as §2

Rattus norvegicus [13] = assay: Toxicity in Wistar Hannover rat kidney assessed as increase in plasma urea level at >= 500 to 1000 umol/kg, po qd administered for 7 days measured on day 7; type: organism-based; conditions: in vivo, 168 h
Method in brief: as §1

[14] = Cmax in Wistar Hannover rat at 500 umol/kg, po qd measured on day 1; conditions: in vivo
[15] = Cmax in Sprague-Dawley rat at 170 umol/kg, po qd administered for 7 days measured on day 7; type: ADME, organism-based; parameters: dose 170 umol/kg, route oral; conditions: in vivo
Method in brief: as §2

Rattus norvegicus [16] = assay: Toxicity in Wistar Hannover rat kidney assessed as crystals in urine at 500 umol/kg, po qd administered for 7 days measured on day 7; type: organism-based; conditions: in vivo, 168 h
[17] = AUC (0 to 24 hrs) in Wistar Hannover rat at 500 umol/kg, po qd measured on day 1; conditions: plasma
[18] = AUC (0 to 24 hrs) in Wistar Hannover rat at 170 umol/kg, po qd measured on day 1; conditions: plasma
[19] = AUC (0 to 24 hrs) in Sprague-Dawley rat at 500 umol/kg, po qd administered for 7 days measured on day 7; type: ADME, organism-based; parameters: dose 500 umol/kg, time < 24 hr, route oral; conditions: plasma
Method in brief: as §2

[20] = AUC (0 to 24 hrs) in Sprague-Dawley rat at 170 umol/kg, po qd administered for 7 days measured on day 7; type: ADME, organism-based; parameters: time < 24 hr, dose 170 umol/kg, route oral; conditions: plasma
Method in brief: as §2

Prostaglandin E synthase = target: T1, Prostaglandin E synthase (Homo sapiens, UniProt O14684); assay: Inhibition of human mPGES-1 by whole blood assay
T1 sequence (O14684 whole entry): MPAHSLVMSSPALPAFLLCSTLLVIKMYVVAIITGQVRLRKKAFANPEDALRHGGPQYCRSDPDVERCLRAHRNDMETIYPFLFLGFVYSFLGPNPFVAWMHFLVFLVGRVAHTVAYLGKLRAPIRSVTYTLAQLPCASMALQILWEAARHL

[21] = Cmax in Sprague-Dawley rat at 500 umol/kg, po qd administered for 7 days measured on day 7; type: ADME, organism-based; parameters: dose 500 umol/kg, route oral; conditions: in vivo
Method in brief: as §2

[22] = Cmax in Wistar Hannover rat at 170 umol/kg, po qd measured on day 1; conditions: in vivo
Rattus norvegicus [23] = assay: Toxicity in Wistar Hannover rat kidney assessed as crystals in urine at 435 to 900 umol/kg, po qd administered for 14 days measured on day 14; type: organism-based; conditions: in vivo, 336 h
[24] = Cmax in Sprague-Dawley rat at 435 umol/kg, po qd measured on day 1; type: ADME, organism-based; parameters: dose 435 umol/kg, route oral; conditions: in vivo
Method in brief: (§4)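 Toxicity study 3: 5 female animals per dose group for TK. The compound was given as a solution in 15% (w/v) hydroxypropyl-β-cyclodextrin in 0.2 M meglumine, by oral gavage (10 ml/kg) once daily for 14 days. Blood was microsampled at 2, 4, 6, 7 and 24 h on day 1 and on the last dosing day. Parent only was measured, not M1.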

[25] = Drug metabolism in cryopreserved human hepatocytes assessed as amide hydrolysis at 1 to 10 uM by LC-MS analysis; type: ADME, cell-based, Hepatocyte
Method in brief: as §3

[26] = Cmax in Sprague-Dawley rat at 10 umol/kg, po qd measured on day 1; type: ADME, organism-based; parameters: dose 10 umol/kg, route oral; conditions: in vivo
Method in brief: (§5)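 Single-dose PK in male Sprague-Dawley rats (n = 3). Plasma was profiled over time for parent and for the amide-hydrolysis metabolite M1, and AUC0–24 and Cmax were derived. The dosing protocol follows earlier work.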

[27] = AUC (0 to 24 hrs) in Sprague-Dawley rat at 900 umol/kg, po qd measured on day 1; type: ADME, organism-based; parameters: time < 24 hr, dose 900 umol/kg, route oral; conditions: plasma
Method in brief: as §4

[28] = Cmax in Sprague-Dawley rat at 900 umol/kg, po qd measured on day 1; type: ADME, organism-based; parameters: dose 900 umol/kg, route oral; conditions: in vivo
Method in brief: as §4

Rattus norvegicus [29] = assay: Toxicity in Wistar Hannover rat kidney assessed as change in plasma chemistry parameter at 435 umol/kg, po qd administered for 14 days measured on day 14; type: organism-based; conditions: in vivo, 336 h
Method in brief: (§6)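 Female Wistar Hannover rats (10 per group), about 8 weeks old, were dosed by oral gavage (10 ml/kg) once daily for 14 days. The compound was given as a solution in 15% (w/v) hydroxypropyl-β-cyclodextrin in 0.2 M meglumine. At the end of dosing, plasma (lithium heparin) was taken from the orbital plexus under isoflurane/oxygen anaesthesia for plasma chemistry.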

[30] = AUC (0 to 24 hrs) in Sprague-Dawley rat at 435 umol/kg, po qd measured on day 1; type: ADME, organism-based; parameters: dose 435 umol/kg, time < 24 hr, route oral; conditions: plasma
Method in brief: as §4

[31] = Cmax in Sprague-Dawley rat at 435 umol/kg, po qd administered for 14 days measured on day 14; type: ADME, organism-based; parameters: dose 435 umol/kg, route oral; conditions: in vivo
Method in brief: as §4

Rattus norvegicus [32] = assay: Toxicity in Wistar Hannover rat kidney assessed as increase in plasma creatinine level at 435 to 900 umol/kg, po qd administered for 14 days measured on day 14; type: organism-based; conditions: in vivo, 336 h, in the assay text read “900 umol/kg” for “435 to 900 umol/kg”
Method in brief: as §6

[33] = Cmax in Sprague-Dawley rat at 900 umol/kg, po qd administered for 14 days measured on day 14; type: ADME, organism-based; parameters: dose 900 umol/kg, route oral; conditions: in vivo
Method in brief: as §4

[34] = AUC (0 to 24 hrs) in Sprague-Dawley rat at 900 umol/kg, po qd administered for 14 days measured on day 14; type: ADME, organism-based; parameters: dose 900 umol/kg, time < 24 hr, route oral; conditions: plasma
Method in brief: as §4

Rattus norvegicus [35] = assay: Toxicity in Wistar Hannover rat kidney assessed as increase in plasma urea level at 435 to 900 umol/kg, po qd administered for 14 days measured on day 14; type: organism-based; conditions: in vivo, 336 h
Method in brief: as §6

[36] = AUC (0 to 24 hrs) in Sprague-Dawley rat at 10 umol/kg, po qd measured on day 1; type: ADME, organism-based; parameters: dose 10 umol/kg, time < 24 hr, route oral; conditions: plasma
Method in brief: as §5

[37] = AUC (0 to 24 hrs) in Sprague-Dawley rat at 435 umol/kg, po qd administered for 14 days measured on day 14; type: ADME, organism-based; parameters: dose 435 umol/kg, time < 24 hr, route oral; conditions: plasma
Method in brief: as §4

Question: Which Activity (Rattus norvegicus [1]) does the source give for COc1cc(C(=O)NS(=O)(=O)c2ccccc2S(N)(=O)=O)ccc1C#CC1CC1 here?
Answer: Non-toxic

Question: What about the Cmax [2] of the same molecule?
Answer: 90 µM

Question: What about the Activity (Rattus norvegicus [3]) of the same molecule?
Answer: Non-toxic

Question: What about the Activity (Rattus norvegicus [4]) of the same molecule?
Answer: Non-toxic

Question: What about the Cmax [5] of the same molecule?
Answer: 50 µM

Question: And the AUC(0-t) at 24 h [6]?
Answer: 970 µM·h

Question: What about the AUC at 24 h [7] of the same molecule?
Answer: 550 µM·h

Question: What about the AUC(0-t) at 24 h [8] of the same molecule?
Answer: 610 µM·h

Question: What about the Cmax [9] of the same molecule?
Answer: 110 µM

Question: What about the Cmax [10] of the same molecule?
Answer: 50 µM

Question: What about the Drug metabolism [11] of the same molecule?
Answer: metabolite_not_detected

Question: And the AUC at 24 h [12]?
Answer: 1070 µM·h

Question: What about the Activity (Rattus norvegicus [13]) of the same molecule?
Answer: Non-toxic

Question: Which Cmax [14] does the source give for CC(C)C#Cc1ccc(C(=O)NS(=O)(=O)c2ccccc2S(N)(=O)=O)cc1OCCC(F)(F)F here?
Answer: 300 µM

Question: What about the Activity (Rattus norvegicus [1]) of the same molecule?
Answer: Non-toxic

Question: What about the Cmax [15] of the same molecule?
Answer: 190 µM

Question: And the Activity (Rattus norvegicus [16])?
Answer: Toxic

Question: What about the Activity (Rattus norvegicus [3]) of the same molecule?
Answer: Non-toxic

Question: What about the AUC(0-t) at 24 h [17] of the same molecule?
Answer: 3410 µM·h

Question: What about the AUC(0-t) at 24 h [18] of the same molecule?
Answer: 1260 µM·h

Question: What about the AUC at 24 h [19] of the same molecule?
Answer: 3010 µM·h

Question: What about the AUC at 24 h [20] of the same molecule?
Answer: 1600 µM·h

Question: And the IC50 (Prostaglandin E synthase)?
Answer: > 2 µM

Question: And the Drug metabolism [11]?
Answer: metabolite_not_detected

Question: What about the Cmax [21] of the same molecule?
Answer: 320 µM

Question: What about the Cmax [22] of the same molecule?
Answer: 170 µM

Question: And the Activity (Rattus norvegicus [13])?
Answer: Non-toxic

Question: Which Activity (Rattus norvegicus [23]) does the source give for Cc1cc(C(=O)NS(=O)(=O)c2ccccc2S(N)(=O)=O)ccc1C#CC1CCC1 here?
Answer: Toxic

Question: What about the Cmax [24] of the same molecule?
Answer: 375 µM

Question: And the Drug metabolism [25]?
Answer: metabolite_not_detected

Question: What about the Cmax [26] of the same molecule?
Answer: 11 µM

Question: And the AUC(0-t) at 24 h [27]?
Answer: 5030 µM·h

Question: What about the Cmax [28] of the same molecule?
Answer: 540 µM

Question: And the Activity (Rattus norvegicus [29])?
Answer: Non-toxic

Question: What about the AUC(0-t) at 24 h [30] of the same molecule?
Answer: 2220 µM·h

Question: What about the Cmax [31] of the same molecule?
Answer: 415 µM

Question: What about the Activity (Rattus norvegicus [32]) of the same molecule?
Answer: Toxic

Question: And the Cmax [33]?
Answer: 480 µM

Question: What about the AUC at 24 h [34] of the same molecule?
Answer: 5000 µM·h

Question: What about the Activity (Rattus norvegicus [35]) of the same molecule?
Answer: Toxic

Question: And the AUC(0-t) at 24 h [36]?
Answer: 58 µM·h

Question: What about the AUC at 24 h [37] of the same molecule?
Answer: 2520 µM·h
